Test results as given in PMC5395206 (Journal of chemical information and modeling, 2016).

Legend:
[1] = system: CB2 F197 replaced with valine; conditions: cited from earlier work
CB2 = CB2 (Homo sapiens, UniProt P34972); assay: Radioligand competition binding assay, [3H]CP-55,940 displacement; conditions: inhibition of [3H]CP-55,940 (3 nM) binding to CB2 membrane protein
Method in brief: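 CB2 membrane protein (5 μg) incubated with [3H]CP-55,940 (3 nM final) and serial dilutions of test compound. Compound was diluted in binding buffer with 10% DMSO and 0.4% methylcellulose. Incubation was 1 h at 30 °C with gentle shaking, then GF/B filtration and scintillation counting. Run in duplicate, reported as mean ± SEM; Ki from nonlinear regression.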

human CB2 receptors = assay: LANCE cAMP assay in CB2-transfected CHO cells; format: cell-based
Method in brief: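 CHO cells stably transfected with wild-type human CB2, seeded at 2000 cells/well in RPMI-1640 with 1% dialyzed FBS, 25 mM HEPES and G-418, cultured overnight. Added cAMP antibody plus RO20-1724 (50 μM final) in DPBS/0.1% BSA, then test compound or forskolin (5 μM final). Incubated 45 min at RT, plus 1 h with detection reagent. TR-FRET read at ex 340/em 665 nm. ≥2 independent experiments in triplicate; EC50 from nonlinear regression.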

[2] = CHO cells expressing human CB2, forskolin-induced cAMP

CB2, sequence (P34972 whole entry): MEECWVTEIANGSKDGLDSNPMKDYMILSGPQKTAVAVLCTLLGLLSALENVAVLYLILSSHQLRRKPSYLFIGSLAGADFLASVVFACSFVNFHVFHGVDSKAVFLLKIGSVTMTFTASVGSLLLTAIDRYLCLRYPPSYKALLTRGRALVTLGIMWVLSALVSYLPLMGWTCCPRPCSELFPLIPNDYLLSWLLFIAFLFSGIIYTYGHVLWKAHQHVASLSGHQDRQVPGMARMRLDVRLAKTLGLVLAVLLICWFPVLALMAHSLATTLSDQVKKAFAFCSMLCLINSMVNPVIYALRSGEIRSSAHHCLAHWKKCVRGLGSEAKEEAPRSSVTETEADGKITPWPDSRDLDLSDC

Row | Structure (SMILES) | Ki (CB2) | also measured
1 | CCCCC/C=C\C/C=C\C/C=C\C/C=C\CCCC(=O)NCCO [AEA] |  | Effect of replacement of F197 with valine on association [1]: no effect
2 | CCCCCCC(C)(C)c1ccc([C@@H]2C[C@H](O)CC[C@H]2CCCO)c(O)c1 [CP55940] |  | Effect of replacement of F197 with valine on association [1]: no effect
3 | CC1CN(CCOC(=O)Nc2ccc(Cl)cc2)CCN1C(C)(C)C (stereo not shown) [NSC93299] | 2240 nM | 
4 | Cc1ccc(OCc2c(COc3ccc(Cl)cc3)sc3ccc(Cl)cc23)cc1 [NSC162677] | 1550 nM | 
5 | Cc1ccc(S(=O)(=O)N(Cc2ccc(Cl)cc2)S(=O)(=O)c2ccc(C)cc2)cc1 [NSC273936] | 346 nM | 
6 | Cc1ccc(S(=O)(=O)N(CCc2ccc(Cl)cc2)S(=O)(=O)c2ccc(C)cc2)cc1 [NSC273939] | 192 nM | 
7 | Cc1ccc(S(=O)(=O)N(CCc2ccccc2)S(=O)(=O)c2ccc(C)cc2)cc1 [NSC273940] | 195 nM | 
8 | Cc1ccc(S(=O)(=O)NC(CC(=O)OCc2ccccc2)C(=O)OCc2ccccc2)cc1 (stereo not shown) [NSC296950] | 2360 nM | Functional activity in LANCE cAMP assay (human CB2 receptors; [2]): inverse agonist
9 | CCN(CC)CCCNc1cccc2ccc(OC)nc12.I [NSC402300] | 398 nM | Functional activity in LANCE cAMP assay (human CB2 receptors; at concentrations above 10 μM): inverse agonist; Functional activity in LANCE cAMP assay (human CB2 receptors; at concentrations below 10 μM): neutral antagonist
10 | Cc1ccc(C)c(NC(=O)CCC(=O)C(C#N)c2nc3ccccc3s2)c1 (stereo not shown) [NSC618804] | 656 nM | 
11 | COC(=O)CCc1c(Cc2ccc[nH]2)[nH]c(C(=O)OCc2ccccc2)c1C [NSC669611] | 923 nM | Functional activity in LANCE cAMP assay (human CB2 receptors; [2]): behaves similarly to NSC402300; Functional activity in LANCE cAMP assay (human CB2 receptors; at concentrations below 10 μM): neutral antagonist
12 | COc1ccc(C(=O)c2nc3ccccc3n2CC(=O)c2ccc(Cl)cc2)cc1 [NSC745454] | 1550 nM | 
13 | Cc1c(C(=O)c2cccc3ccccc23)c2cccc3c2n1[C@H](CN1CCOCC1)CO3 [WIN55,212-2] |  | Decrease in binding affinity to CB2 on replacement of F197 with valine [1]: 14 fold
14 | CCCCCCC(C)(C)c1cc(O)c2c(c1)OC(C)(C)[C@@H]1CC=C(CO)C[C@@H]21 [hU-210] |  | Effect of replacement of F197 with valine on association [1]: no effect
